Data published in ChEMBL document CHEMBL1811814, “Synthesis and evaluation of indole, pyrazole, chromone and pyrimidine based conjugates for tumor growth inhibitory activities--development of highly efficacious cytotoxic agents” (Eur J Med Chem, 2010).

Assays:
Type in all cases: functional
SK-OV-3 = experiment: Growth inhibition of human SKOV3 cells assessed tumor cell growth at 10^-5 M; design: scale not given: the % may be the effect or the level left
How it was run: (§1)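 NCI 60-human-tumor-cell-line panel screen. Each compound was tested at a single concentration of 10^-5 M, and percent growth of tumor cells was recorded for each cell line. Growth inhibition was expressed from these percent-growth values.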

MDA-MB-468 = experiment: Growth inhibition of human MDA-MB-468 cells
SF-295 [1] = experiment: Growth inhibition of human SF295 cells
OVCAR-5 = experiment: Growth inhibition of human OVCAR5 cells
SR = experiment: Growth inhibition of human SR cells assessed tumor cell growth at 10^-5 M; design: scale not given: the % may be the effect or the level left
How it was run: (§2)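 Single-dose screen at 10^-5 M across the 60 human tumor cell line panel, run to NCI standards. The value is the percent growth of each cell line in the presence of compound. Compounds active at this dose moved on to five-concentration testing (10^-4 to 10^-8 M).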

786-0 = experiment: Growth inhibition of human 786-0 cells assessed tumor cell growth at 10^-5 M; design: scale not given: the % may be the effect or the level left; how it was run: as §1
CCRF-CEM = experiment: Growth inhibition of human CCRF-CEM cells
NCI/ADR-RES = experiment: Growth inhibition of human NCI/ADR-RES cells assessed tumor cell growth at 10^-5 M; design: scale not given: the % may be the effect or the level left; how it was run: as §1
TK-10 = experiment: Growth inhibition of human TK10 cells
[2] = Growth inhibition of human Hs 578T cells
COLO 205 = experiment: Growth inhibition of human COLO205 cells
SNB-19 = experiment: Growth inhibition of human SNB19 cells assessed tumor cell growth at 10^-5 M; design: scale not given: the % may be the effect or the level left; how it was run: as §2
NCI-H522 = experiment: Growth inhibition of human NCI-H522 cells assessed tumor cell growth at 10^-5 M; design: scale not given: the % may be the effect or the level left; how it was run: as §1
[3] = Growth inhibition of human Hs 578T cells assessed tumor cell growth at 10^-5 M; design: scale not given: the % may be the effect or the level left; how it was run: as §1
Malme-3M = experiment: Growth inhibition of human MALME-3M cells assessed tumor cell growth at 10^-5 M; design: scale not given: the % may be the effect or the level left; how it was run: as §1
BT-549 = experiment: Growth inhibition of human BT549 cells
MDA-MB-435 = experiment: Growth inhibition of human MDA-MB-435 cells assessed tumor cell growth at 10^-5 M; design: scale not given: the % may be the effect or the level left; how it was run: as §1
PC-3 = experiment: Growth inhibition of human PC3 cells
UO-31 [4] = experiment: Growth inhibition of human UO31 cells
OVCAR-3 = experiment: Growth inhibition of human OVCAR3 cells
SN12C = experiment: Growth inhibition of human SN12C cells assessed tumor cell growth at 10^-5 M; design: scale not given: the % may be the effect or the level left; how it was run: as §1
UO-31 [5] = experiment: Growth inhibition of human UO31 cells assessed tumor cell growth at 10^-5 M; design: scale not given: the % may be the effect or the level left; how it was run: as §2
UACC-257 = experiment: Growth inhibition of human UACC257 cells assessed tumor cell growth at 10^-5 M; design: scale not given: the % may be the effect or the level left; how it was run: as §2
M14 = experiment: Growth inhibition of human M14 cells assessed tumor cell growth at 10^-5 M; design: scale not given: the % may be the effect or the level left; how it was run: as §1
CAKI-1 = experiment: Growth inhibition of human Caki1 cells
SF-295 [6] = experiment: Growth inhibition of human SF295 cells assessed tumor cell growth at 10^-5 M; design: scale not given: the % may be the effect or the level left; how it was run: as §1
[7] = read-out: LC50 (the source's name)

In the case of `CC1=NN(c2cccc(Cl)c2)C(=O)/C1=C\c1c(O)ccc2ccccc12`, the Activity (SK-OV-3) is reported as 28.27%, the GI50 (MDA-MB-468) is reported as 17.7 µM and the CC50 (MDA-MB-468; [7]) is reported as over 100 µM. The GI50 (SF-295 [1]) was 22.9 µM, the CC50 (SF-295 [1]; [7]) was over 100 µM and the GI50 (OVCAR-5) was over 100 µM. For the same compound, the CC50 (OVCAR-5; [7]) was over 100 µM, the Activity (SR) was 29.7% and the Activity (786-0) was -46.85%. It also gave a GI50 (CCRF-CEM) of 97.7 µM, a CC50 (CCRF-CEM; [7]) of over 100 µM and an Activity (NCI/ADR-RES) of 75.31%. The GI50 (TK-10) was 34.6 µM, the CC50 (TK-10; [7]) was over 100 µM and the GI50 [2] was 32.3 µM. For the same compound, the CC50 [2, 7] was over 100 µM, the GI50 (COLO 205) was over 100 µM and the LC50 (COLO 205) was over 100 µM. The Activity (SNB-19) was 31.43%, the Activity (NCI-H522) was -11.28% and the Activity [3] was 82.15%. For the same compound, the Activity (Malme-3M) was 58.97%, the GI50 (BT-549) was 27.5 µM and the CC50 (BT-549; [7]) was over 100 µM. The Activity (MDA-MB-435) was 20.68%, the GI50 (PC-3) was over 100 µM and the CC50 (PC-3; [7]) was over 100 µM. The GI50 (UO-31 [4]) was over 100 µM, the CC50 (UO-31 [4]; [7]) was over 100 µM and the GI50 (OVCAR-3) was 58.8 µM. It also gave a CC50 (OVCAR-3; [7]) of over 100 µM, an Activity (SN12C) of 23.59% and an Activity (UO-31 [5]) of 66.56%. For the same compound, the Activity (UACC-257) was 79.99%, the Activity (M14) was 18.24% and the GI50 (CAKI-1) was over 100 µM. For the same compound, the CC50 (CAKI-1; [7]) was over 100 µM and the Activity (SF-295 [6]) was 25.62%.
